Test results taken from ChEMBL document CHEMBL3232932, “UPLC-MS-ELSD-PDA as a powerful dereplication tool to facilitate compound identification from small-molecule natural product libraries” (J Nat Prod, 2014).

Legend:
[1] = Retention time of the compound by ELSD chromatography; format: physicochemical
Summary of the method: (§1)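 Waters Acquity UPLC with ELSD, PDA and single-quadrupole ESI-MS (positive and negative modes). Fractions from automated fractionation of plant extracts were run on a BEH C18 column (2.1 × 50 mm, 1.7 μm) at 1.0 mL/min. Mobile phase was H2O with 0.1% HCOOH against CH3CN or MeOH, with a 3.0 min total run. The gradient differed by run.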

[2] = Retention time of the compound by PDA chromatography; format: physicochemical; summary of the method: as §1
[3] = Antiproliferative activity against mouse ependymoma cells harboring EPHB2 after 96 hrs by Cell-Titer Glo assay; format: functional, cell-based
Summary of the method: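 Cells seeded in neurobasal medium in 384-well plates. Compounds were pin-transferred 24 h later, and DMSO and cycloheximide controls were included on each plate. Dose-response was run as a dilution series in triplicate. After 96 h incubation, cell number was read by CellTiter-Glo luminescence. Data were log10-transformed and percent inhibition calculated, and EC50 was derived.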

| Compound | Retention_time [1] | Retention_time [2] | EC50 [3] |
| --- | --- | --- | --- |
| COc1cc(C[C@H]2C(=O)OC[C@@H]2Cc2ccc3c(c2)OCO3)cc(OC)c1OC | 1.2 min |  |  |
| C=C1CC[C@@H]2[C@](C)(CCC[C@]2(C)C(=O)O)[C@H]1CCC(C)(O)C(O)CO (mixture of isomers) | 0.92 min |  | > 100 µg/mL |
| COc1cc([C@@H]2c3cc4c(cc3C[C@H]3COC(=O)[C@@H]32)OCO4)cc(OC)c1OC [DESOXYPODOPHYLLOTOXIN] | 1.18 min | 1.15 min | 1.93 nM |

Continued, in another order:

| Retention_time [1] | Retention_time [2] | Compound | EC50 [3] |
| --- | --- | --- | --- |
| 0.89 min | 0.85 min | COc1cc([C@@H]2CC(=O)c3c(O)cc(O)cc3O2)ccc1O [HOMOERIODICTYOL] |  |
| 0.9 min | 0.92 min | CC1=c2cc3c(cc2C(=O)OC1(C)C)=C(C)C(C)(C)OC3=O |  |
| 1.02 min | 0.98 min | COc1cc(O)c2c(c1)OC(c1ccc(O)c(O)c1)CC2=O (centres undefined) |  |
| 0.91 min | 0.87 min | COc1ccc([C@@H]2CC(=O)c3c(O)cc(O)cc3O2)cc1O [HESPERETIN] |  |
